Measured values reported in ChEMBL document CHEMBL1141286, “Benzochromenones from the marine crinoid Comantheria rotula inhibit hypoxia-inducible factor-1 (HIF-1) in cell-based reporter assays and differentially suppress the growth of certain tumor cell lines” (J Nat Prod, 2007).
pIC50: −log10 of the molar value.

What was measured:
[1] = tested on: IGROV-1; experiment: Growth inhibition of human IGROV1 cells; assay type: functional
[2] = tested on: SR; experiment: Growth inhibition of human SR cells; assay type: functional
[3] = tested on: MDA-MB-231; experiment: Growth inhibition of human MDA-MB-231 cells; assay type: functional
[4] = tested on: EKVX; experiment: Growth inhibition of human EKVX cells; assay type: functional
[5] = tested on: SNB-19; experiment: Growth inhibition of human SNB19 cells; assay type: functional
[6] = Inhibition of HIF1 activation in PC3 cells by TK-luciferase assay; assay type: cell-based; conditions: Homo sapiens, PC-3
How it was run: (§1)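 HIF-1 reporter (pHRE-TK-Luc) assays in transfected PC-3 or T47D cells; HIF-1 induced by hypoxia or by the hypoxia mimetic 1,10-phenanthroline (10 μM); compounds at half-log concentrations; luciferase activity measured; IC50 from experiments in triplicate.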

[7] = tested on: CAKI-1; experiment: Growth inhibition of human CAKI1 cells; assay type: functional
[8] = tested on: 786-0; experiment: Growth inhibition of human 786-0 cells; assay type: functional
[9] = tested on: SK-MEL-2; experiment: Growth inhibition of human SK-MEL2 cells; assay type: functional
[10] = tested on: KM12; experiment: Growth inhibition of human KM12 cells; assay type: functional
[11] = tested on: M14; experiment: Growth inhibition of human M14 cells; assay type: functional
[12] = tested on: PC-3; experiment: Growth inhibition of human PC3 cells; assay type: functional
[13] = tested on: HCT-15; experiment: Growth inhibition of human HCT15 cells; assay type: functional
[14] = tested on: TK-10; experiment: Growth inhibition of human TK10 cells; assay type: functional
[15] = tested on: SK-MEL-5; experiment: Growth inhibition of human SK-MEL5 cells; assay type: functional
[16] = tested on: COLO 205; experiment: Growth inhibition of human COLO205 cells; assay type: functional
[17] = tested on: SF-268; experiment: Growth inhibition of human SF268 cells; assay type: functional
[18] = tested on: UACC-257; experiment: Growth inhibition of human UACC257 cells; assay type: functional
[19] = tested on: UO-31; experiment: Growth inhibition of human UO31 cells; assay type: functional
[20] = tested on: SK-OV-3; experiment: Growth inhibition of human SK-OV3 cells; assay type: functional
[21] = tested on: HT-29; experiment: Growth inhibition of human HT29 cells; assay type: functional
[22] = tested on: HL-60; experiment: Growth inhibition of human HL60 cells; assay type: functional
[23] = tested on: SN12C; experiment: Growth inhibition of human SN12C cells; assay type: functional
[24] = tested on: OVCAR-8; experiment: Growth inhibition of human OVACAR8 cells; assay type: functional
[25] = tested on: CCRF-CEM; experiment: Growth inhibition of human CCRF-CEM cells; assay type: functional
[26] = tested on: Hs-578T; experiment: Growth inhibition of human HS578T cells; assay type: functional
[27] = tested on: NCI/ADR-RES; experiment: Growth inhibition of human NCI/ADR-RES cells; assay type: functional
[28] = Inhibition of 1,10-phenanthroline-induced HIF1 activation in T47D cells by TK-luciferase assay; assay type: cell-based; conditions: Homo sapiens; how it was run: as §1
[29] = tested on: MDA-MB-435; experiment: Growth inhibition of human MDA-MB-435 cells; assay type: functional
[30] = tested on: SF-539; experiment: Growth inhibition of human SF539 cells; assay type: functional
[31] = tested on: NCI-H522; experiment: Growth inhibition of human NCI-H522 cells; assay type: functional
[32] = Growth inhibition of human OVACAR3 cells; assay type: functional
[33] = tested on: U-251; experiment: Growth inhibition of human U251 cells; assay type: functional
[34] = tested on: DU-145; experiment: Growth inhibition of human DU145 cells; assay type: functional
[35] = tested on: MCF7; experiment: Growth inhibition of human MCF7 cells; assay type: functional
[36] = tested on: Malme-3M; experiment: Growth inhibition of human MALME-3M cells; assay type: functional
[37] = tested on: A498; experiment: Growth inhibition of human A498 cells; assay type: functional
[38] = tested on: OVCAR-5; experiment: Growth inhibition of human OVACAR5 cells; assay type: functional
[39] = tested on: T47D; experiment: Growth inhibition of human T47D cells; assay type: functional
[40] = tested on: ACHN; experiment: Growth inhibition of human ACHN cells; assay type: functional
[41] = tested on: A549; experiment: Growth inhibition of human A549 cells; assay type: functional
[42] = tested on: NCI-H23; experiment: Growth inhibition of human NCI-H23 cells; assay type: functional
[43] = read-out: Log LC50 (the source's name) (converted)

For CCCc1cc(=O)c2c(OC)c3c(OC)cc(OC)cc3cc2o1, the GI50 [1] was 60.3 µM, the CC50 [1, 43] was > 100 µM and the TGI ([1]; read-out: Log TGI (converted)) was > 100 µM. The GI50 [2] was 39.8 µM, the CC50 [2, 43] was > 100 µM and the TGI ([2]; read-out: Log TGI (converted)) was > 100 µM. The GI50 [3] was 25.7 µM, the LC50 [3] was > 100 µM and the TGI ([3]; read-out: Log TGI (converted)) was > 100 µM. For the same compound, the GI50 [4] was 100 µM, the CC50 [4, 43] was > 100 µM and the TGI ([4]; read-out: Log TGI (converted)) was > 100 µM. The GI50 [5] was > 100 µM, the LC50 [5] was > 100 µM and the TGI ([5]; read-out: Log TGI (converted)) was > 100 µM. For the same compound, the pIC50 [6] was < 5.00, the GI50 [7] was > 100 µM and the LC50 [7] was > 100 µM. For the same compound, the TGI ([7]; read-out: Log TGI (converted)) was > 100 µM, the GI50 [8] was 91.2 µM and the LC50 [8] was > 100 µM. The TGI ([8]; read-out: Log TGI (converted)) was > 100 µM, the GI50 [9] was > 100 µM and the LC50 [9] was > 100 µM. The TGI ([9]; read-out: Log TGI (converted)) was > 100 µM, the GI50 [10] was 87.1 µM and the CC50 [10, 43] was > 100 µM. For the same compound, the TGI ([10]; read-out: Log TGI (converted)) was > 100 µM, the GI50 [11] was 67.6 µM and the LC50 (50% lethal concentration) [11] was 34.7 µM. The TGI ([11]; read-out: Log TGI (converted)) was > 100 µM, the GI50 [12] was 51.3 µM and the LC50 [12] was > 100 µM. The TGI ([12]; read-out: Log TGI (converted)) was > 100 µM, the GI50 [13] was 35.5 µM and the CC50 [13, 43] was > 100 µM. The TGI ([13]; read-out: Log TGI (converted)) was > 100 µM, the GI50 [14] was 37.2 µM and the LC50 [14] was > 100 µM. The TGI ([14]; read-out: Log TGI (converted)) was > 100 µM, the GI50 [15] was 45.7 µM and the LC50 [15] was > 100 µM. For the same compound, the TGI ([15]; read-out: Log TGI (converted)) was > 100 µM, the GI50 [16] was > 100 µM and the CC50 [16, 43] was > 100 µM. The TGI ([16]; read-out: Log TGI (converted)) was > 100 µM, the GI50 [17] was > 100 µM and the LC50 [17] was > 100 µM. For the same compound, the TGI ([17]; read-out: Log TGI (converted)) was > 100 µM, the GI50 [18] was > 100 µM and the LC50 [18] was > 100 µM. For the same compound, the TGI ([18]; read-out: Log TGI (converted)) was > 100 µM, the GI50 [19] was 42.7 µM and the LC50 [19] was > 100 µM. The TGI ([19]; read-out: Log TGI (converted)) was > 100 µM, the GI50 [20] was > 100 µM and the LC50 [20] was > 100 µM. The TGI ([20]; read-out: Log TGI (converted)) was > 100 µM, the GI50 [21] was 26.3 µM and the CC50 [21, 43] was > 100 µM. For the same compound, the TGI ([21]; read-out: Log TGI (converted)) was > 100 µM, the GI50 [22] was 42.7 µM and the LC50 [22] was > 100 µM. For the same compound, the TGI ([22]; read-out: Log TGI (converted)) was > 100 µM, the GI50 [23] was > 100 µM and the LC50 [23] was > 100 µM. The TGI ([23]; read-out: Log TGI (converted)) was > 100 µM, the GI50 [24] was > 100 µM and the LC50 [24] was > 100 µM. The TGI ([24]; read-out: Log TGI (converted)) was > 100 µM, the GI50 [25] was 58.9 µM and the LC50 [25] was > 100 µM. The TGI ([25]; read-out: Log TGI (converted)) was 100 µM, the GI50 [26] was 33.1 µM and the LC50 [26] was > 100 µM. The TGI ([26]; read-out: Log TGI (converted)) was > 100 µM, the GI50 [27] was 74.1 µM and the LC50 (concentration killing 50% of cells) [27] was > 100 µM. The TGI ([27]; read-out: Log TGI (converted)) was > 100 µM, the pIC50 [28] was 5.70 and the GI50 [29] was 97.7 µM. The LC50 [29] was > 100 µM, the TGI ([29]; read-out: Log TGI (converted)) was > 100 µM and the GI50 [30] was 100 µM. The LC50 [30] was > 100 µM, the TGI ([30]; read-out: Log TGI (converted)) was > 100 µM and the GI50 [31] was 32.4 µM. The CC50 [31, 43] was > 100 µM, the TGI ([31]; read-out: Log TGI (converted)) was > 100 µM and the GI50 [32] was 38.9 µM. The CC50 [32, 43] was > 100 µM, the TGI ([32]; read-out: Log TGI (converted)) was > 100 µM and the GI50 [33] was > 100 µM. The LC50 [33] was > 100 µM, the TGI ([33]; read-out: Log TGI (converted)) was > 100 µM and the GI50 [34] was 81.3 µM. The CC50 [34, 43] was > 100 µM, the TGI ([34]; read-out: Log TGI (converted)) was > 100 µM and the GI50 [35] was 93.3 µM. For the same compound, the LC50 [35] was > 100 µM, the TGI ([35]; read-out: Log TGI (converted)) was > 100 µM and the GI50 [36] was 83.2 µM. For the same compound, the CC50 [36, 43] was > 100 µM, the TGI ([36]; read-out: Log TGI (converted)) was > 100 µM and the GI50 [37] was 3.47 µM. For the same compound, the LC50 [37] was > 100 µM, the TGI ([37]; read-out: Log TGI (converted)) was > 100 µM and the GI50 [38] was > 100 µM. The LC50 [38] was > 100 µM, the TGI ([38]; read-out: Log TGI (converted)) was > 100 µM and the GI50 [39] was 16.6 µM. The LC50 [39] was > 100 µM, the TGI ([39]; read-out: Log TGI (converted)) was > 100 µM and the GI50 [40] was > 100 µM. For the same compound, the CC50 [40, 43] was > 100 µM, the TGI ([40]; read-out: Log TGI (converted)) was > 100 µM and the GI50 [41] was 58.9 µM. For the same compound, the CC50 [41, 43] was > 100 µM, the TGI ([41]; read-out: Log TGI (converted)) was > 100 µM and the GI50 [42] was > 100 µM. For the same compound, the CC50 [42, 43] was > 100 µM and the TGI ([42]; read-out: Log TGI (converted)) was > 100 µM.
